Reference: ChEMBL document CHEMBL1131419, “Methoxy-substituted 3-formyl-2-phenylindoles inhibit tubulin polymerization” (J Med Chem, 1998)

Experiments:
Tubulin (Bos taurus) = Tubulin (Bos taurus) (UniProt Q6B856+Q862L2+Q862F3); test: Tested for its capability of competing with colchicine for binding to tubulin.; assay type: protein assay; set-up: concentration or dose not given beside the values; conditions: concentration not given here
Outline: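 Calf brain tubulin (cycled, diluted 1:10 in PEM pH 6.6–6.7) incubated with 1 μM [3H]colchicine and 10 μM inhibitor (DMSO) for 30 min at 37 °C; GTP added on ice, mixture filtered through DEAE-cellulose filters, washed with PEM, bound radioactivity counted by liquid scintillation; no-tubulin mixtures as background. Mean of two independent experiments.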

Tubulin = Tubulin (Bos taurus, UniProt Q6B856+Q862L2+Q862F3); assay type: protein assay

SMILES | inhibition (Tubulin (Bos taurus)) [%] | IC50 (Tubulin) [µM]
COc1ccc(-c2[nH]c3cc(F)ccc3c2C=O)cc1 | – | 1.8
CCCCC1Cc2cc(O)ccc2-c2c(C=O)c3ccc(O)cc3n21 (configuration not stated) | – | 8.9
COc1ccc(-c2[nH]c3ccccc3c2C=O)cc1 | – | 3.3
CCCC1Cc2cc(O)ccc2-c2c(C=O)c3ccc(O)cc3n21 (configuration not stated) | 40 | 19
CCCC1Cc2cc(OC)ccc2-c2c(C=O)c3ccc(OC)cc3n21 (configuration not stated) | < 10 | –
COc1ccc(-c2[nH]c3ccc(OC)cc3c2C=O)cc1 | – | 4

Other lines, results leading:

inhibition (Tubulin (Bos taurus)) [%] | IC50 (Tubulin) [µM] | SMILES
30 | – | COc1ccc(-c2c(C=O)c3ccc(OC)cc3n2C)cc1
56 | 1.8 | COc1ccc(-c2sc3cc(OC)ccc3c2C=O)cc1
23 | 1.5 | COc1ccc(-c2[nH]c3cc(OC)ccc3c2C=O)cc1
